Measured values as given in ChEMBL document CHEMBL3779846, “Evaluation of toxicity on epithelial and tumor cells of biaryl dipeptide tyrosines” (Eur J Med Chem, 2016).
Activity calls are given as the source filed them. The rule behind the calls is not given here.

What was measured:
[1] = test system: HUVEC; test: Induction of mitochondrial membrane potential depolarization in HUVEC at 200 uM after 24 hrs by JC-1 staining based flow cytometry; format: cell-based; details: human
Summary of the method: (§1)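 Cells were kept in […] with 10% FBS at 37 C and 5% CO2. They were plated at 1 × 10⁴ cells/well and treated after adhesion. They were then PBS-washed and stained with JC-1 ([…]) for 30 min at 37 C, then trypsinized and centrifuged. Flow cytometry acquired 10,000 events (excitation 488 nm, emission 529/590 nm). Read-out was the ratio of mean green to red fluorescence, from two independent assays.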

[2] = test system: SK-MEL-28; test: Induction of mitochondrial membrane potential depolarization in human SK-MEL-28 cells at 200 uM after 24 hrs by JC-1 staining based flow cytometry; format: functional, cell-based; summary of the method: as §1
[3] = test system: HUVEC; test: Induction of apoptosis in HUVEC at 0.1 to 1 uM after 48 hrs by Annexin V-FITC/propidium iodide staining-based flow cytometry; format: cell-based; details: human
Summary of the method: (§2)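 After adhesion, 1 × 10⁴ cells/well were exposed for 48 h with medium control and 0.1% DMSO vehicle. Cells washed with PBS, trypsinized and centrifuged (600 × g, 10 min). Stained with FITC-Annexin V (1:100 in binding buffer, 30 min) and propidium iodide, then read by flow cytometry for apoptotic, late apoptotic and necrotic fractions; three independent assays.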

[4] = test system: SK-MEL-28; test: Cytotoxicity against human SK-MEL-28 cells assessed as impairment in cell metabolism at 0.1 to 1 uM after 24 to 48 hrs by MTT assay; format: functional, cell-based
Summary of the method: (§3)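 Cells maintained in […] with 10% FBS at 37 C, 5% CO2. 1 × 10³ cells/well plated, allowed 24 h adhesion, then treated in medium for 14, 24 or 48 h; vehicle 0.1% DMSO, 10% DMSO positive control. MTT converted to formazan, dissolved in DMSO, read at 570 nm. Expressed as % of untreated (RPMI-only) control; mean of three independent assays.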

[5] = test system: HUVEC; test: Cytotoxicity against HUVEC assessed as impairment in cell metabolism at 0.1 to 1 uM after 24 to 48 hrs by MTT assay; format: ADME, cell-based; details: human; summary of the method: as §3
[6] = test system: SK-MEL-28; test: Induction of mitochondrial membrane potential depolarization in human SK-MEL-28 cells at 0.1 to 1 uM after 48 hrs by JC-1 staining based flow cytometry; format: functional, cell-based
Summary of the method: (§4)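 1 × 10⁴ cells/well exposed 48 h after adhesion; medium control and 0.1% DMSO vehicle. Washed, stained with JC-1 for 30 min at 37 C, 5% CO2, then trypsinized and run on flow cytometry, 10,000 events; excitation 488 nm, emission 529 and 590 nm. Valinomycin positive control. Output: green-to-red mean fluorescence ratio; two independent assays.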

[7] = test system: HUVEC; test: Induction of mitochondrial membrane potential depolarization in HUVEC at 0.1 to 1 uM after 48 hrs by JC-1 staining based flow cytometry; format: cell-based; details: human; summary of the method: as §4
[8] = test system: SK-MEL-28; test: Induction of apoptosis in human SK-MEL-28 cells assessed as increase in necrotic cells at 0.1 to 1 uM after 48 hrs by Annexin V-FITC/propidium iodide staining-based flow cytometry; format: functional, cell-based; summary of the method: as §2
[9] = test system: HUVEC; test: Induction of apoptosis in HUVEC assessed as increase in late apoptotic cells at 0.1 to 1 uM after 48 hrs by Annexin V-FITC/propidium iodide staining-based flow cytometry; format: cell-based; details: human; summary of the method: as §2
[10] = test system: SK-MEL-28; test: Induction of apoptosis in human SK-MEL-28 cells assessed as increase in late apoptotic cells at 0.1 to 1 uM after 48 hrs by Annexin V-FITC/propidium iodide staining-based flow cytometry; format: functional, cell-based; summary of the method: as §2
[11] = test system: HUVEC; test: Induction of apoptosis in HUVEC assessed as increase in necrotic cells at 0.1 to 1 uM after 48 hrs by Annexin V-FITC/propidium iodide staining-based flow cytometry; format: cell-based; details: human; summary of the method: as §2
[12] = test system: HUVEC; test: Cytotoxicity against HUVEC assessed as reduction in cell proliferation at 0.1 to 1 uM after 14 to 48 hrs by trypan blue staining based haemocytometer method; details: human
Summary of the method: (§5)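 1 × 10⁴ cells/well in […] plus 10% FBS, treated after adhesion for 14, 24 or 48 h alongside medium control, 0.1% DMSO vehicle and 10% DMSO positive control. Cell number counted by trypan blue exclusion under optical microscopy; three independent assays.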

[13] = test system: SK-MEL-28; test: Induction of apoptosis in human SK-MEL-28 cells at 0.1 to 1 uM after 48 hrs by Annexin V-FITC/propidium iodide staining-based flow cytometry; format: functional, cell-based; summary of the method: as §2
[14] = test system: SK-MEL-28; test: Cytotoxicity against human SK-MEL-28 cells assessed as reduction in cell proliferation at 0.1 to 1 uM after 14 to 48 hrs by trypan blue staining based haemocytometer method; format: functional; summary of the method: as §5

Row | Structure (SMILES) | Activity [1] | Activity [2] | Activity [3] | Activity [4] | Activity [5] | Activity [6] | Activity [7] | Activity [8] | Activity [9] | Activity [10] | Activity [11] | Activity [12] | Activity [13] | Activity [14]
1 | CC(C)[C@@H]1NC(=O)[C@H](C)OC(=O)[C@@H](C(C)C)NC(=O)[C@@H](C(C)C)OC(=O)[C@H](C(C)C)NC(=O)[C@H](C)OC(=O)[C@@H](C(C)C)NC(=O)[C@@H](C(C)C)OC(=O)[C@H](C(C)C)NC(=O)[C@H](C)OC(=O)[C@@H](C(C)C)NC(=O)[C@@H](C(C)C)OC1=O [VALINOMYCIN] | Toxic | Active | – | – | – | – | – | – | – | – | – | – | – | –
2 | COC(=O)[C@H](Cc1ccc(O)c(-c2ccc(OC)cc2)c1)NC(=O)[C@H](Cc1ccc(O)c(-c2ccc(OC)cc2)c1)NC(=O)OC(C)(C)C | – | – | Non-toxic | Active | Non-toxic | inactive | Non-toxic | inactive | Non-toxic | inactive | Non-toxic | Non-toxic | inactive | Active
